Broadly, the pIC50 is the IC50 on a negative log10 scale, so that one unit is a factor of ten. A low value points to a large IC50.

pIC50: −log10 of the molar value. Activity calls are given as the source filed them. The calls are words filed in the database; no cut-off is given here.

The test system of series [1] is HL-60. Description: Cytoprotective activity against H2O2-induced apoptosis in human HL60 cells assessed as increase in cell viability at 10 uM incubated for 1 hr followed by H2O2 stimulation measured after 4 hrs in presence of caspase inhibitor Z-VAD by Alamar blue assay. Format: functional, cell-based. The method, boiled down:
(§1)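 HL-60 cells exposed to low-level H2O2 (30 μM, 4 h) with or without test agent (10 μM) or Z-VAD (100 μM). Viability read by AlamarBlue; morphology by phase-contrast imaging.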
(In general: Alamar Blue is a resazurin reagent that responds to reducing activity.)

The test system of series [2] is HL-60. Description: Cytoprotective activity against TBHP-induced necrosis in human HL60 cells assessed as increase in cell viability at 10 uM incubated for 1 hr followed by TBHP stimulation measured after 3 hrs by Alamar blue assay. The class given is functional, cell-based. Put shortly: (§2)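 HL-60 cells given a death inducer with or without test agent (10 μM) or Z-VAD (100 μM). Inducers were actinomycin D 1 μM for 6 h, camptothecin 1 μM for 6 h, etoposide 100 μM for 4 h, FasL 100 ng/mL for 18 h, H2O2 100 μM for 3 h, and TBHP 30 μM for 3 h. Viability read by AlamarBlue.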

Series [3] has as its system HL-60. Description: Cytoprotective activity against H2O2-induced necrosis in human HL60 cells incubated for 1 hr followed by H2O2 stimulation by LDH release assay. Format: functional, cell-based. Conditions: HL-60, 1 h. Put shortly: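 Necrosis of HL-60 cells induced by H2O2 and quantified as lactate dehydrogenase release from the cytosol; IC50 derived.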
On the technique in general: LDH in the medium is a marker of cell lysis.

Series [4] has as its system HL-60. Description: Cytoprotective activity against H2O2-induced necrosis in human HL60 cells assessed as increase in cell viability at 10 uM incubated for 1 hr followed by H2O2 stimulation measured after 4 hrs in presence of caspase inhibitor Z-VAD by Alamar blue assay. Format: functional, cell-based. The method, boiled down: as §1
For series [5], the system named is HL-60. Briefly: Cytoprotective activity against H2O2-induced necrosis in human HL60 cells assessed as increase in cell viability at 10 uM incubated for 1 hr followed by H2O2 stimulation measured after 4 hrs in presence of caspase inhibitor Z-VAD by phase contrast microscopy. Format: functional, cell-based. The method, boiled down:
as §1

Series [6] is described as follows: Solubility of the compound in water. The class given is physicochemical. Conditions: buffer.
The subject of series [7] is Jurkat. Briefly: Cytoprotective activity against FasL-induced apoptosis in human Jurkat cells assessed as increase in cell viability at 10 uM incubated for 1 hr followed by FasL stimulation measured after 18 hrs by Alamar blue assay. The class given is functional, cell-based. The method, boiled down:
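Jurkat cells exposed to FasL (100 ng/mL, 18 h) with or without test agent (10 μM) or Z-VAD (100 μM). Viability measured by AlamarBlue and morphology by phase-contrast imaging.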

Series [8] relates to HL-60. Briefly: Cytoprotective activity against Fas ligand-induced apoptosis in human HL60 cells assessed as increase in cell viability at 10 uM incubated for 1 hr followed by Fas ligand stimulation measured after 18 hrs by Alamar blue assay. The class given is functional, cell-based. Put shortly: as §2
The test system of series [9] is HL-60. Description: Cytoprotective activity against H2O2-induced necrosis in human HL60 cells assessed as increase in cell viability at 10 uM incubated for 1 hr followed by H2O2 stimulation measured after 3 hrs by Alamar blue assay. The class given is functional, cell-based. The method, boiled down: as §2
Series [10] concerns HL-60. Description: Cytoprotective activity against actinomycin D-induced apoptosis in human HL60 cells assessed as increase in cell viability at 10 uM incubated for 1 hr followed by actinomycin D stimulation measured after 6 hrs by Alamar blue assay. Format: functional, cell-based. Put shortly:
as §2

For series [11], the system named is Jurkat. Briefly: Cytoprotective activity against Z-VAD-induced necroptosis in human Jurkat cells assessed as increase in cell viability at 10 uM incubated for 1 hr followed by Z-VAD stimulation by phase contrast microscopy. Format: functional, cell-based. The method, boiled down:
(§3)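 Jurkat necroptosis induced with FasL (100 ng/mL, 20 h) together with Z-VAD (100 μM) or cycloheximide (5 μM). Test agents were run at 10 μM alongside a necroptosis inhibitor at 30 μM. Viability read by AlamarBlue; morphology examined by phase-contrast imaging.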

In series [12] the test system is Jurkat. Description: Cytoprotective activity against FasL-induced necroptosis in human Jurkat cells assessed as increase in cell viability at 10 uM incubated for 1 hr followed by FasL stimulation measured after 20 hrs by Alamar blue assay. The class given is functional, cell-based. The method, boiled down:
as §3

Series [13] has as its system Jurkat. Briefly: Cytoprotective activity against CHX-induced necroptosis in human Jurkat cells assessed as increase in cell viability at 10 uM incubated for 1 hr followed by CHX stimulation by Alamar blue assay. The class given is functional, cell-based. Put shortly: as §3
The subject of series [14] is HL-60. Briefly: Cytoprotective activity against etoposide-induced apoptosis in human HL60 cells assessed as increase in cell viability at 10 uM incubated for 1 hr followed by etoposide stimulation measured after 4 hrs by Alamar blue assay. The class given is functional, cell-based. The method, boiled down:
as §2

The test system of series [15] is H9c2. Briefly: Cytotoxicity against rat H9c2 cells at 30 uM. Format: cell-based. Conditions: h9c2, 30 µM.
Series [16] has as its system Jurkat. Briefly: Cytoprotective activity against CHX-induced necroptosis in human Jurkat cells assessed as increase in cell viability at 10 uM incubated for 1 hr followed by CHX stimulation by phase contrast microscopy. Format: functional, cell-based. Put shortly:
as §3

For series [17], the system named is Jurkat. Description: Cytoprotective activity against FasL-induced necroptosis in human Jurkat cells assessed as increase in cell viability at 10 uM incubated for 1 hr followed by FasL stimulation measured after 20 hrs by phase contrast microscopy. Format: functional, cell-based. The method, boiled down: as §3
The subject of series [18] is Jurkat. Briefly: Cytoprotective activity against Z-VAD-induced necroptosis in human Jurkat cells assessed as increase in cell viability at 10 uM incubated for 1 hr followed by Z-VAD stimulation by Alamar blue assay. Format: functional, cell-based. The method, boiled down:
as §3

The subject of series [19] is HL-60. Description: Cytoprotective activity against H2O2-induced necrosis in human HL60 cells assessed as increase in cell viability at 10 uM incubated for 1 hr followed by H2O2 stimulation measured after 4 hrs by Alamar blue assay. Format: functional, cell-based. The method, boiled down: as §1
In series [20] the test system is HL-60. Briefly: Cytoprotective activity against H2O2-induced apoptosis in human HL60 cells assessed as increase in cell viability at 10 uM incubated for 1 hr followed by H2O2 stimulation measured after 4 hrs in presence of caspase inhibitor Z-VAD by phase contrast microscopy. The class given is functional, cell-based. The method, boiled down: as §1
Series [21] concerns HL-60. Description: Cytoprotective activity against H2O2-induced necrosis in human HL60 cells assessed as increase in cell viability at 10 uM incubated for 1 hr followed by H2O2 stimulation measured after 4 hrs by phase contrast microscopy. Format: functional, cell-based. The method, boiled down:
as §1

Series [22] concerns HL-60. Description: Cytoprotective activity against camptothecin-induced apoptosis in human HL60 cells assessed as increase in cell viability at 10 uM incubated for 1 hr followed by camptothecin stimulation measured after 6 hrs by Alamar blue assay. The class given is functional, cell-based. Put shortly:
as §2

Series [23] can be described thus: Stability in rat liver S9 fraction at 5 uM after 30 mins by HPLC method. The class given is ADME, subcellular. Conditions: s9, 0.5 h.
Series [24] deals with H9c2. Description: Cytoprotective activity against TBHP-induced necrosis in rat H9c2 cells incubated for 4 hrs by LDH release assay. The class given is functional, cell-based. Conditions: H9c2, 4 h. Put shortly:
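Rat cardiomyoblast H9c2 cells treated with TBHP (300 μM) with or without test compound; necrotic cell death quantified by LDH release assay.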

Consider `CCCCCNC1=C(c2cn(C)c3ccccc23)C(=O)N(C)C1=O`, for which the result in [1], in [2], in series [4], in series [5], in series [9] and in [19] was Active. Besides, the result in [20] and in [21] was Active. Further, the values for the pIC50 in [3] and in series [24] were 6.60 and 5.41, respectively. In addition, in series [6], the solubility entry is given as “Insoluble”. Further, the result in series [7], in series [8], in series [10], in [11], in series [12] and in [13] was inactive. Moreover, the outcome in series [14], in [16], in series [17], in series [18] and in [22] was inactive. The Activity result in series [15] is “Non-Toxic”. Besides, the Stability entry in [23] was “Unstable”.
